Blank lines part the entries; values can stand above or below the compound they belong to. Active and inactive are the calls of the source. No cut-off for these calls is given here.
What was measured:
Homo sapiens [1] = organism: Homo sapiens; assay: Ratio of Kinact/Ki for PAD4 (unknown origin) to Kinact/Ki for PAD3 (unknown origin)
Homo sapiens [2] = organism: Homo sapiens; assay: Ratio of Kinact/Ki for PAD4 (unknown origin) to Kinact/Ki for PAD2 (unknown origin)
Homo sapiens [3] = organism: Homo sapiens; assay: Ratio of Kinact/Ki for PAD4 (unknown origin) to Kinact/Ki for PAD1 (unknown origin)
Homo sapiens [4] = organism: Homo sapiens; assay: Ratio of Kinact/Ki for PAD1 (unknown origin) to Kinact/Ki for PAD2 (unknown origin)
Homo sapiens [5] = organism: Homo sapiens; assay: Ratio of Kinact/Ki for PAD1 (unknown origin) to Kinact/Ki for PAD3 (unknown origin)
Homo sapiens [6] = organism: Homo sapiens; assay: Ratio of Kinact/Ki for PAD1 (unknown origin) to Kinact/Ki for PAD4 (unknown origin)
Homo sapiens [7] = organism: Homo sapiens; assay: Ratio of Kinact/Ki for PAD3 (unknown origin) to Kinact/Ki for PAD1 (unknown origin)
Homo sapiens [8] = organism: Homo sapiens; assay: Ratio of Kinact/Ki for PAD3 (unknown origin) to Kinact/Ki for PAD2 (unknown origin)
Homo sapiens [9] = organism: Homo sapiens; assay: Ratio of Kinact/Ki for PAD3 (unknown origin) to Kinact/Ki for PAD4 (unknown origin)
Homo sapiens [10] = organism: Homo sapiens; assay: Ratio of Kinact/Ki for PAD2 (unknown origin) to Kinact/Ki for PAD1 (unknown origin)
Homo sapiens [11] = organism: Homo sapiens; assay: Ratio of Kinact/Ki for PAD2 (unknown origin) to Kinact/Ki for PAD3 (unknown origin)
Homo sapiens [12] = organism: Homo sapiens; assay: Ratio of Kinact/Ki for PAD2 (unknown origin) to Kinact/Ki for PAD4 (unknown origin)
[13] = biological target: T1, Protein-arginine deiminase type-4 (Homo sapiens, UniProt Q9UM07); assay: Inhibition of PAD4 in human HL60 cells assessed as reduction in A23187-induced citrullinated H4 level at 5 to 10 uM preincubated for 15 mins followed by A23187 addition measured after 15 mins by Western blot analysis; assay type: cell-based
T1 sequence (Q9UM07 whole entry): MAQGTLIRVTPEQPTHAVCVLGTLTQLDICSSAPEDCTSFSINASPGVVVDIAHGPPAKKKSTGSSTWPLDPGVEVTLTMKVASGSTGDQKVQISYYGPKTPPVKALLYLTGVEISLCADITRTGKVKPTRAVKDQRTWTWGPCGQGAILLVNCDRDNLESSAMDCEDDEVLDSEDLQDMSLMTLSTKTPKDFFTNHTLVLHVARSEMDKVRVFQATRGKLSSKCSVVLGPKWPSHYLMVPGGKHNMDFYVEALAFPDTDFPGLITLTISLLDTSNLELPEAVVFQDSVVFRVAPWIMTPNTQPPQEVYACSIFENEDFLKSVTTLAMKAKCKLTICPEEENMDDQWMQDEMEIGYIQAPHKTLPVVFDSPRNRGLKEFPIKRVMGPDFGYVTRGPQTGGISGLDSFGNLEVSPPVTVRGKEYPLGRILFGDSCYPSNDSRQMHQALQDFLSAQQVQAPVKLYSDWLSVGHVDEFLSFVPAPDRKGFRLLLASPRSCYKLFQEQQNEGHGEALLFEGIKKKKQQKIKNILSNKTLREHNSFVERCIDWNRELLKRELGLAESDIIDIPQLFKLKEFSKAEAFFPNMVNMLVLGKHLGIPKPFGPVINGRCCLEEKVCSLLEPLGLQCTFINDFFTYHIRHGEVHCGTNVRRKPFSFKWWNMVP
Procedure, shortened: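 HL-60 cells differentiated into mature granulocytes, which express PAD4, then stimulated with a calcium ionophore to trigger histone H4 citrullination. Cell lysates were analysed by Western blot using an anti-citrulline histone H4 antibody.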

[14] = biological target: T1, Protein-arginine deiminase type-4; assay: Inhibition of PAD4 (unknown origin) preincubated for 15 mins followed by BAEE addition measured after 15 mins by spectrophotometric method

SMILES: N=C(CCl)NCCCc1nn(CC2CCCC2)c2cc(Cl)ccc12
Ratio (Homo sapiens [1]): 2

SMILES: CC(C)(C)n1nnc([C@H](CCCNC(=N)CCl)NC(=O)c2cccc(C(=O)O)c2)n1
Ratio (Homo sapiens [4]): > 3
Ratio (Homo sapiens [5]): > 3
Ratio (Homo sapiens [6]): > 3

SMILES: CCN1Cc2ccc(C(=O)N[C@@H](CCCNC(=N)CF)c3nc4c(OC)cccc4n3C)cc2C1=O
Ratio (Homo sapiens [10]): > 5
Ratio (Homo sapiens [11]): > 5
Ratio (Homo sapiens [12]): > 5

SMILES: N=C(CCl)NCCCc1nn(CC2CCCC2)c2cc(Cl)c(Cl)c(Cl)c12
Ratio (Homo sapiens [1]): 11
Ratio (Homo sapiens [2]): 58
Ratio (Homo sapiens [3]): 2700
inhibition [13]: Active

SMILES: Cn1cc(CCCNC(=N)CCl)c2ccccc21
IC50 [14]: 190 µM

SMILES: N=C(CCl)NCCCc1nn(CC2CCCC2)c2ccc(Cl)cc12
Ratio (Homo sapiens [1]): 1.6

More lines, now with the values ahead:

Ratio (Homo sapiens [1]): 7.5
Ratio (Homo sapiens [2]): 72
Ratio (Homo sapiens [3]): 3300
SMILES: N=C(CCl)NCCCc1nn(CC2CCCC2)c2cc(Cl)cc(Cl)c12

Ratio (Homo sapiens [7]): > 10
Ratio (Homo sapiens [8]): > 10
Ratio (Homo sapiens [9]): > 10
SMILES: N=C(CCl)NCCCC1NC(=O)N(Cc2ccc(-c3ccccc3Cl)cc2)C1=O (racemic)

inhibition [13]: Active
SMILES: N=C(CCl)NCCC[C@H](NC(=O)c1ccccc1)C(N)=O

Ratio (Homo sapiens [1]): 1.3
SMILES: N=C(CCl)NCCCc1nn(CC2CCCC2)c2cccc(Cl)c12
